In ChEMBL document CHEMBL1131384, “Synthesis and structure-activity relationships of potent and orally active 5-HT4 receptor antagonists: indazole and benzimidazolone derivatives” (J Med Chem, 1998):

Key:
[1] = biological target: 5-hydroxytryptamine receptor 4 (Rattus norvegicus) (UniProt Q62758); assay: Antagonistic activity by ability to block serotonin induced relaxation (mediated by activation of 5-hydroxytryptamine 4 receptor) in carbamylcholine (10e-6 M) contracted esophagus at a concentration of 10e-7 M.; assay type: functional, tissue-based
Chain of 5-hydroxytryptamine receptor 4 (Rattus norvegicus) (Q62758 whole entry): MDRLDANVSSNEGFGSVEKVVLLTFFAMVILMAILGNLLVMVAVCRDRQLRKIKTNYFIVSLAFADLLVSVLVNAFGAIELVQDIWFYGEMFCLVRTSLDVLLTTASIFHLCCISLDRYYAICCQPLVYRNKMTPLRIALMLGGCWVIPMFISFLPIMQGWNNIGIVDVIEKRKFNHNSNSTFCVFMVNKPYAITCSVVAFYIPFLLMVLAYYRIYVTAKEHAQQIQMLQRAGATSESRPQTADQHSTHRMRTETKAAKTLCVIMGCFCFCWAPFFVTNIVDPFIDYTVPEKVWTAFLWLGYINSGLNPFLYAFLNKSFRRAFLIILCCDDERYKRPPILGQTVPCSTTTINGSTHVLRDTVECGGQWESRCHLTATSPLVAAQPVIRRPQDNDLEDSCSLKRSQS
Procedure, shortened: (§1)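 Isolated rat esophagus precontracted with carbamylcholine (10^-6 M). Tissue was challenged with serotonin (1 µM) in the presence of the antagonist at a given concentration or of vehicle. Relaxation was recorded as % relaxation to 10^-6 M 5-HT, given as mean ± SEM with the number of determinations.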

[2] = biological target: 5-hydroxytryptamine receptor 4 (Rattus norvegicus) (UniProt Q62758); assay: Antagonistic activity evaluated by ability to block serotonin induced relaxation (mediated by activation of 5-hydroxytryptamine 4 receptor) in carbamylcholine (10e-6 M) contracted esophagus at a concentration of 10e-8 M.; assay type: functional, tissue-based; procedure, shortened: as §1
[3] = biological target: 5-hydroxytryptamine receptor 4 (Rattus norvegicus) (UniProt Q62758); assay: Antagonistic activity evaluated by ability to block serotonin induced relaxation via 5-hydroxytryptamine 4 receptor) in carbamylcholine (10e-6 M) contracted esophagus at a concentration of 0.1 mg/kg (p.o.); assay type: functional, organism-based; set-up: dose 0.1 mg/kg
Procedure, shortened: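 Rats were dosed with the antagonist by oral gavage. Esophagus was removed 3 h after dosing and challenged ex vivo with serotonin. Read-out was % relaxation of the carbamylcholine-contracted tissue to 10^-6 M 5-HT, given as mean ± SEM with the number of determinations.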

[4] = biological target: 5-hydroxytryptamine receptor 4 (Rattus norvegicus) (UniProt Q62758); assay: Antagonistic activity evaluated by ability to block serotonin induced relaxation (via 5-hydroxytryptamine 4 receptor) in carbamylcholine (10e-6 M) contracted esophagus at a concentration of 3*10e-8 M.; assay type: functional
Procedure, shortened: (§2)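 Isolated rat esophagus precontracted with carbamylcholine (10^-6 M), then challenged with serotonin (1 μM) in the presence of antagonist at the stated concentration or vehicle. Read-out is % relaxation to serotonin, given as mean ± SEM with the number of determinations.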

[5] = biological target: T1, Adrenergic receptor alpha-1 (Rattus norvegicus) (UniProt P15823+P23944+P43140); assay: Affinity for the alpha-1 adrenergic receptor determined by the displacement of [3H]prazosin from rat whole brain tissue.; assay type: tissue-based
[6] = biological target: 5-hydroxytryptamine receptor 4 (Rattus norvegicus) (UniProt Q62758); assay: Antagonistic activity evaluated by ability to block serotonin induced relaxation (mediated by activation of 5-hydroxytryptamine 4 receptor) in carbamylcholine (10e-6 M) contracted esophagus at a concentration of 10e-5 M.; assay type: functional, tissue-based; procedure, shortened: as §1
[7] = biological target: T1, Adrenergic receptor alpha-1 (Rattus norvegicus); assay: Binding affinity for Alpha-1 adrenergic receptor in rat aorta determined by block of norepinephrine induced contraction of rat aorta; assay type: tissue-based
[8] = biological target: 5-hydroxytryptamine receptor 4 (Rattus norvegicus) (UniProt Q62758); assay: Antagonistic activity by ability to block serotonin induced relaxation (mediated by activation of 5-hydroxytryptamine 4 receptor) in carbamylcholine (10e-6 M) contracted esophagus at a concentration of 10e-6 M.; assay type: functional, tissue-based; procedure, shortened: as §1
[9] = biological target: Serotonin 3 (5-HT3) receptor (Homo sapiens) (UniProt P46098+A5X5Y0+O95264+Q70Z44+Q8WXA8); assay: The compound was tested for binding affinity against 5-hydroxytryptamine 3 receptor in guinea pig ileum.; assay type: tissue-based; settings: Cavia porcellus, target entry is the homologue from another species
[10] = biological target: 5-hydroxytryptamine receptor 4 (Rattus norvegicus) (UniProt Q62758); assay: Antagonistic activity of compound was evaluated by ability to block serotonin induced relaxation (mediated by activation of 5-hydroxytryptamine 4 receptor) in carbamylcholine (10e-6 M) contracted esophagus at a concentration of 3*10e-7 M.; assay type: functional; procedure, shortened: as §2
[11] = biological target: 5-hydroxytryptamine receptor 4 (Rattus norvegicus) (UniProt Q62758); assay: Antagonistic activity of compound was evaluated by ability to block serotonin induced relaxation (mediated by activation of 5-hydroxytryptamine 4 receptor) in carbamylcholine (10e-6 M) contracted esophagus at a concentration of 10e-7 M.; assay type: functional; procedure, shortened: as §2
[12] = biological target: Serotonin 2 (5-HT2) receptor (Rattus norvegicus) (UniProt P30994+P08909+P14842); assay: Binding affinity against 5-hydroxytryptamine 2 receptor in serotonin-induced contraction of the rat aorta; assay type: tissue-based
Chain of Serotonin 2 (5-HT2) receptor (Rattus norvegicus) (P08909 whole entry, looked up): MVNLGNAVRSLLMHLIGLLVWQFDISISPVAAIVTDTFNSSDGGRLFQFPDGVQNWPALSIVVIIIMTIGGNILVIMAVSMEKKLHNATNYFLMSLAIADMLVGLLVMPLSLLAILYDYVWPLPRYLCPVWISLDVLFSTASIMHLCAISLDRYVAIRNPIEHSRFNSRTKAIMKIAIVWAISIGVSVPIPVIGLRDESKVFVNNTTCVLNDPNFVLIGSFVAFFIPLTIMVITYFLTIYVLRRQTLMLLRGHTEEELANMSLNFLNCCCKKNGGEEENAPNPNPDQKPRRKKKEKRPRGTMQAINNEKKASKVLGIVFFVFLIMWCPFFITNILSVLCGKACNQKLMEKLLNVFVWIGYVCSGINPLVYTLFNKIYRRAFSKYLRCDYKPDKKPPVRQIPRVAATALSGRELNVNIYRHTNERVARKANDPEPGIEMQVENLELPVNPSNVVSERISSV
Chain of Serotonin 2 (5-HT2) receptor (Rattus norvegicus) (P14842 whole entry, looked up): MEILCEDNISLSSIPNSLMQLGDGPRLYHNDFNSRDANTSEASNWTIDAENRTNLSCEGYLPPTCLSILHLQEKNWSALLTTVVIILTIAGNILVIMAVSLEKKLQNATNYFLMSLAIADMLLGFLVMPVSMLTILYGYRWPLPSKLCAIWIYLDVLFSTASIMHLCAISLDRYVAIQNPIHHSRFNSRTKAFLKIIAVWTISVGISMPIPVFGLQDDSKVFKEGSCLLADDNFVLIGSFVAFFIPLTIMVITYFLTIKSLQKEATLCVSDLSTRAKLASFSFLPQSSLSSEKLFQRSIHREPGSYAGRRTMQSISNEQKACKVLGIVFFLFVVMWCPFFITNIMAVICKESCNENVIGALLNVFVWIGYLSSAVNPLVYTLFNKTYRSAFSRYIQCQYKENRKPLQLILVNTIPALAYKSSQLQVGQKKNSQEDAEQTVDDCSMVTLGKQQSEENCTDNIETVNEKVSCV
Chain of Serotonin 2 (5-HT2) receptor (Rattus norvegicus) (P30994 whole entry, looked up): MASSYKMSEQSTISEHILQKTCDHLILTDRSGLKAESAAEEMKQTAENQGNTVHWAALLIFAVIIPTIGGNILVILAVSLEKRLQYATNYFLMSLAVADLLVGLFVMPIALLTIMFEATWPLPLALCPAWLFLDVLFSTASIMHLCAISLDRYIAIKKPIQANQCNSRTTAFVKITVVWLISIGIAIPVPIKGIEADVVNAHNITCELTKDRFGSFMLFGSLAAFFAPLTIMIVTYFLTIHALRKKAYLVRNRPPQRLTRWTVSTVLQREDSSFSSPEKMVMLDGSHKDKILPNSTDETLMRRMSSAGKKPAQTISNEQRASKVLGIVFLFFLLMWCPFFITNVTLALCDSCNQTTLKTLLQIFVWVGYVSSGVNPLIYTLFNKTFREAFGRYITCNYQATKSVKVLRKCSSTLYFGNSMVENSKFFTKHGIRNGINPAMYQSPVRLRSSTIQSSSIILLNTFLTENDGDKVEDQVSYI

SMILES	Relaxation [1] [%]	Relaxation [2] [%]	Relaxation [3] [%]	Relaxation [4] [%]	pKi [5]	pKb [7]	Relaxation [8] [%]	other results
CC(C)C(=O)NC1CCN(CCNC(=O)c2nn(C(C)C)c3ccccc23)CC1	9	34.8	45					
CCC(C)n1nc(C(=O)NC2CC3CCC(C2)N3C)c2ccccc21 (configuration not stated)				46.3				
CC(C)n1nc(C(=O)NCCN2CCC(NC(=O)C34C[C@H]5C[C@@H](C3)C[C@@H](C4)C5)CC2)c2ccccc21	11	48.1	27	23.2	4.3			
CN1C2CCC1CC(NC(=O)c1n[nH]c3ccccc13)C2 (configuration not stated)								Relaxation [6]: 50.5%
CCCCC(=O)NC1CCN(CCNC(=O)c2nn(C(C)C)c3ccccc23)CC1	25.6	51	38					
CC(C)n1nc(C(=O)NC2CCN(CCc3ccccc3)CC2)c2ccccc21						7.68	1.3	
CC(C)n1nc(C(=O)NCCN2CCC(NC(=O)C(C)(C)C)CC2)c2ccccc21	7.8	50.5	30	35			3.3	
COc1cc(N)c(Cl)cc1C(=O)NC1CC2CCC(C1)N2C (configuration not stated)							5.4	Relaxation [6]: 2.8%
CCCn1c(=O)n(C(=O)NC2CC3CCC(C2)N3C)c2ccccc21 (configuration not stated)				30.7			4.3	
CN1[C@@H]2CC[C@H]1C[C@@H](NC(=O)c1cc(Cl)cc3c1OC(C)(C)C3)C2							37	pKb [9]: 8.78; Relaxation [6]: 22.2%
CN1C2CCC1CC(NC(=O)c1cccc3ccccc13)C2 (configuration not stated)								Relaxation [6]: 76.5%
CC(C)n1nc(C(=O)NCCN2CCC(NC(=O)OCc3ccccc3)CC2)c2ccccc21			21		5.9	< 5	2.8	
CC(C)n1c(=O)n(C(=O)NC2CC3CCC(C2)N3C)c2ccccc21 (configuration not stated)		55		13.8			2.7	pKb [9]: 7.5
CC(C)n1nc(C(=O)NC2CCN(C)CC2)c2ccccc21				37.3				pKb [9]: 6.3
CC(C)n1nc(C(=O)NC2CCN(CCNC(=O)c3ccccc3)CC2)c2ccccc21	28				6.62	5.8	6	
CN1C2CCCC1CC(NC(=O)c1nn(C)c3ccccc13)C2 (configuration not stated)								Relaxation [6]: 21%
CC(C)n1nc(C(=O)NC2CCN(CCCc3ccccc3)CC2)c2ccccc21						5.8	3.7	
CCn1c(=O)n(C(=O)NC2CC3CCC(C2)N3C)c2ccccc21 (configuration not stated)				37.5				
CC(C)n1nc(C(=O)NCCCN2CCCCC2)c2ccccc21	27.3		15		< 4.5		6.3	Relaxation [10]: 14.3%
CC(C)n1nc(C(=O)NC2CCN(CCNS(C)(=O)=O)CC2)c2ccccc21	16				< 4	< 5	6.8	
CC(C)n1nc(C(=O)NCCN2CCC(NC(=O)c3ccccc3)CC2)c2ccccc21	14.7	34.3	50				2	
CC(C)n1nc(C(=O)NC2CCN(CCCCc3ccccc3)CC2)c2ccccc21						5.6	4	
CC(C)n1nc(C(=O)NC2CC3CCC(C2)N3C)c2ccccc21 (configuration not stated)		43.2					8	Relaxation [11]: 9%
COc1cc(N)c(Cl)cc1C(=O)NC1CCN(CCCOc2ccc(F)cc2)CC1OC (configuration not stated)						6.7	7	pKb [12]: 7.89; Relaxation [6]: 20.3%
CC(=O)NC1CCN(CCNC(=O)c2nn(C(C)C)c3ccccc23)CC1		51.3	19.1	33.5	< 4		6.8	
CC(C)n1nc(C(=O)NC2CCN(Cc3ccccc3)CC2)c2ccccc21	24.5	38.5		23.3	< 4	< 5	3.85	pKb [12]: 5.5
CC(C)n1nc(C(=O)NCCN2CCCCC2)c2ccccc21	22		38		4.8	4.9		pKb [12]: < 5; pKb [9]: 5.8; Relaxation [6]: 6.6%
CC(C)n1nc(C(=O)NC2CCN(CCN3C(=O)c4ccccc4C3=O)CC2)c2ccccc21							7.5	pKb [12]: < 5
CN1[C@@H]2CC[C@H]1C[C@@H](OC(=O)c1c[nH]c3ccccc13)C2							33.9	Relaxation [6]: 26.4%
CC(C)n1nc(C(=O)NC2CCN(CCCOc3ccc(F)cc3)CC2)c2ccccc21	15.7			36	7.69	6.7	7.5	pKb [12]: 6.8
